# Experimental data published in ChEMBL document CHEMBL1122671, “Anticonvulsant activity of some 4-aminobenzamides” (J Med Chem, 1984).
# Activity calls are given as the source filed them.
# Tests used:
# Mus musculus [1] = assay: Anticonvulsant activity against MES (maximal electroshock) induced seizure in mice at 4 hr; f = No activity at 100 mg/kg; format: functional, organism-based; design: dose 100 mg/kg
# Procedure, shortened: (§1)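 Male Carworth Farms number-one mice received the compound ip in 30% polyethylene glycol 400. Doses were 30, 100 and 300 mg/kg, with 600 mg/kg in some cases. Maximal electroshock seizure protection was scored at 30 min and 4 h after dosing. Activity is coded by the lowest effective dose.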
# Mus musculus [2] = assay: Anticonvulsant activity against scMet (subcutaneous metrazole) induced seizure in mice at 30 min; f = No activity at 100 mg/kg; format: functional, organism-based; design: dose 100 mg/kg
# Mus musculus [3] = assay: Anticonvulsant activity against scMet (subcutaneous metrazole) induced seizure in mice at 4 hr; f = No activity at 100 mg/kg; format: functional, organism-based; design: dose 100 mg/kg
# Mus musculus [4] = assay: Anticonvulsant activity against MES (maximal electroshock) induced seizure in mice at 30 min; +++ = activity at 100 mg/kg; format: functional, organism-based; design: dose 100 mg/kg; procedure, shortened: as §1
# Mus musculus [5] = assay: Evaluated for toxicity by using rotarod test at in mice 30 min; +++ = activity at 100 mg/kg *-LD50 less than 300 mg/kg; format: organism-based; settings: in vivo, 0.5 h
# Procedure, shortened: (§2)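 Neurotoxicity in male Carworth Farms number-one mice dosed ip in 30% PEG 400 at 30, 100, 300 and sometimes 600 mg/kg, tested 30 min or 4 h later. Mice placed on a 1-in. knurled rod rotating at 6 rpm; toxicity means failure to stay on the rod for 1 min. Scored by the lowest toxic dose; footnotes record loss of righting reflex or lethality.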
# Mus musculus [6] = assay: Evaluated for toxicity by using rotarod test in mice at 4 hr; f = No activity at 100 mg/kg; format: organism-based; design: dose 100 mg/kg; settings: in vivo; procedure, shortened: as §2
# Mus musculus [7] = assay: Anticonvulsant activity against MES (maximal electroshock) induced seizure in mice at 4 hr; d = No Activity at 300 mg/kg.; format: functional, organism-based; design: dose 300 mg/kg; procedure, shortened: as §1
# Mus musculus [8] = assay: Anticonvulsant activity against scMet (subcutaneous metrazole) induced seizure in mice at 30 min; d = No activity at 300 mg/kg.; format: functional, organism-based; design: dose 300 mg/kg
# Mus musculus [9] = assay: Anticonvulsant activity against scMet (subcutaneous metrazole) induced seizure in mice at 4 hr; d = No activity at 300 mg/kg.; format: functional, organism-based; design: dose 300 mg/kg
# Mus musculus [10] = assay: Anticonvulsant activity against MES (maximal electroshock) induced seizure in mice at 30 min; +++ = Activity at 100 mg/kg.; format: functional, organism-based; design: dose 100 mg/kg; procedure, shortened: as §1
# Mus musculus [11] = species on record: Mus musculus; assay: Evaluation of inhibitory activity against scMet induced convulsions in mice; format: functional
# Mus musculus [12] = assay: Evaluated for toxicity by using rotarod test at in mice 30 min; +++ = Activity at 100 mg/kg, *-Loss of righting reflex at less than 300 mg/kg,LD50 less than 600 mg/kg; format: organism-based; settings: in vivo, 0.5 h; procedure, shortened: as §2
# Mus musculus [13] = assay: Evaluated for toxicity by using rotarod test in mice at 4 hr; ++ = Activity at 300 mg/kg.; format: organism-based; design: dose 300 mg/kg; settings: in vivo; procedure, shortened: as §2
# Mus musculus [14] = assay: Evaluation of neurologic deficit by rotarod procedure in mice*-No activity at 300 mg/kg; format: functional
# Procedure, shortened: (§3)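 Male Carworth Farms number-one mice were dosed ip (30% PEG 400 vehicle) and placed on a 1-in. knurled plastic rod rotating at 6 rpm. Neurotoxicity meant failure to stay on the rod for 1 min. TD50 was determined graphically.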
# [15] = Protective index (PI) which is defined as the ratio of TD50 to the ED50 (MES).; format: functional
# Procedure, shortened: (§4)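 Both values come from ip dosing in 30% PEG 400 to male Carworth Farms number-one mice and were derived by the graphical method.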
# [16] = Protective index (PI) which is defined as the ratio of TD50 to the ED50 (ScMet).; format: functional; procedure, shortened: as §4
# Mus musculus [17] = assay: Anticonvulsant activity against scMet (subcutaneous metrazole) induced seizure in mice at 30 min; + = Activity at 600 mg/kg.; format: functional, organism-based; design: dose 600 mg/kg
# Mus musculus [18] = assay: Anticonvulsant activity against scMet (subcutaneous metrazole) induced seizure in mice at 4 hr; + = Activity at 600 mg/kg.; format: functional, organism-based; design: dose 600 mg/kg
# Mus musculus [19] = assay: Anticonvulsant activity against MES (maximal electroshock) induced seizure in mice at 4 hr; ++ = Activity at 300 mg/kg.; format: functional, organism-based; design: dose 300 mg/kg; procedure, shortened: as §1
# Mus musculus [20] = assay: Evaluated for toxicity by using rotarod test in mice at 30 min; + = Activity at 600 mg/kg.; format: organism-based; design: dose 600 mg/kg; settings: in vivo, 0.5 h; procedure, shortened: as §2
# Mus musculus [21] = assay: Evaluated for toxicity by using rotarod test in mice at 4 hr; + = Activity at 600 mg/kg.; format: organism-based; design: dose 600 mg/kg; settings: in vivo; procedure, shortened: as §2
# Mus musculus [22] = assay: Anticonvulsant activity against scMet (subcutaneous metrazole) induced seizure in mice at 30 min; +++ indicates activity at 100 mg/kg.; format: functional, organism-based; design: dose 100 mg/kg
# Mus musculus [23] = assay: Anticonvulsant activity against scMet (subcutaneous metrazole) induced seizure in mice at 4 hr; ++ indicates activity at 300 mg/kg.; format: functional, organism-based; design: dose 300 mg/kg
# Mus musculus [24] = assay: Anticonvulsant activity against MES (maximal electroshock) induced seizure in mice at 4 hr; +++ indicates activity at 100 mg/kg.; format: functional, organism-based; design: dose 100 mg/kg; procedure, shortened: as §1
# Mus musculus [25] = assay: Evaluated for toxicity by using rotarod test at in mice 30 min; ++ indicates activity at 300 mg/kg.; format: organism-based; design: dose 300 mg/kg; settings: in vivo, 0.5 h; procedure, shortened: as §2
# Mus musculus [26] = assay: Evaluated for toxicity by using rotarod test in mice at 4 hr; ++ indicates activity at 300 mg/kg.; format: organism-based; design: dose 300 mg/kg; settings: in vivo; procedure, shortened: as §2
# Mus musculus [27] = species on record: Mus musculus; assay: Evaluation of neurologic deficit by rotarod procedure in mice; format: functional; procedure, shortened: as §3
# Mus musculus [28] = assay: Anticonvulsant activity against scMet (subcutaneous metrazole) induced seizure in mice at 30 min; ++ = Activity at 300 mg/kg.; format: functional, organism-based; design: dose 300 mg/kg
# Mus musculus [29] = assay: Anticonvulsant activity against scMet (subcutaneous metrazole) induced seizure in mice at 4 hr; ++ = Activity at 300 mg/kg.; format: functional, organism-based; design: dose 300 mg/kg
# Mus musculus [30] = species on record: Mus musculus; assay: Evaluation of inhibitory activity against scMet induced convulsions in mice; NA = No activity.; format: functional, organism-based
# Mus musculus [31] = assay: Evaluated for toxicity by using rotarod test at in mice 30 min; +++ = Activity at 100 mg/kg,*-Loss of righting reflex at less than 300 mg/kg; format: organism-based; settings: in vivo, 0.5 h; procedure, shortened: as §2
# Mus musculus [32] = assay: Anticonvulsant activity against scMet (subcutaneous metrazole) induced seizure in mice at 30 min; + indicates activity at 600 mg/kg.; format: functional, organism-based; design: dose 600 mg/kg
# Procedure, shortened: (§5)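 Male Carworth Farms number-one mice dosed ip (30% PEG 400) at 30, 100, 300 and in some cases 600 mg/kg. Pentylenetetrazole 85 mg/kg given sc as a 0.5% solution in the posterior midline, at 30 min or 4 h. Protection means no clonic spasm of at least 5 s within 30 min. Scored by the lowest protective dose.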
# Mus musculus [33] = assay: Anticonvulsant activity against MES (maximal electroshock) induced seizure in mice at 4 hr; + indicates activity at 600 mg/kg.; format: functional, organism-based; design: dose 600 mg/kg
# Procedure, shortened: (§6)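 Male Carworth Farms number-one mice; compounds in 30% polyethylene glycol 400, given ip at 30, 100 and 300 mg/kg, some also at 600 mg/kg. Maximal electroshock challenge at 30 min or 4 h after dosing. Scored by the lowest dose giving protection (++++ 30, +++ 100, ++ 300, + 600 mg/kg; - none at 600).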
# Mus musculus [34] = assay: Anticonvulsant activity against MES (maximal electroshock) induced seizure in mice at 30 min; + indicates activity at 600 mg/kg.; format: functional, organism-based; design: dose 600 mg/kg; procedure, shortened: as §6
# Mus musculus [35] = assay: Anticonvulsant activity against scMet (subcutaneous metrazole) induced seizure in mice at 4 hr; - indicates no activity at 600 mg/kg.; format: functional, organism-based; design: dose 600 mg/kg; procedure, shortened: as §5
# Mus musculus [36] = assay: Evaluated for toxicity by using rotarod test at in mice 30 min; - indicates no activity at 600 mg/kg.; format: organism-based; design: dose 600 mg/kg; settings: in vivo, 0.5 h; procedure, shortened: as §2
# Mus musculus [37] = assay: Evaluated for toxicity by using rotarod test in mice at 4 hr; - indicates no activity at 600 mg/kg.; format: organism-based; design: dose 600 mg/kg; settings: in vivo; procedure, shortened: as §2
compound,measurement,setting,value
CCCCCCNC(=O)c1ccc(N)cc1,Activity,Mus musculus [1],No activity
same,Activity,Mus musculus [2],No activity
same,Activity,Mus musculus [3],No activity
same,Activity,Mus musculus [4],activity at 100 mg/kg
same,Toxicity,Mus musculus [5],activity at 100 mg/kg *-LD50 < 300 mg/kg
same,Toxicity,Mus musculus [6],No activity
CCCCNC(=O)c1ccc(N)cc1,Activity,Mus musculus [7],No activity
same,Activity,Mus musculus [8],No activity
same,Activity,Mus musculus [9],No activity
same,Activity,Mus musculus [10],Activity at 100 mg/kg
same,ED50,Mus musculus [11],83 mg/kg
same,Toxicity,Mus musculus [12],"Activity at 100 mg/kg, *-Loss of righting reflex at < 300mg/kg,LD50 < 600 mg/kg"
same,Toxicity,Mus musculus [13],"Activity at 100 mg/kg, *-Loss of righting reflex at < 300mg/kg,LD50 < 600 mg/kg"
same,TD50,Mus musculus [14],105 mg/kg
same,PI,[15],2.2
same,PI,[16],1.3
CCNC(=O)c1ccc(N)cc1,Activity,Mus musculus [17],Activity at 100 mg/kg
same,Activity,Mus musculus [18],Activity at 100 mg/kg
same,Activity,Mus musculus [19],Activity at 100 mg/kg
same,Activity,Mus musculus [10],Activity at 100 mg/kg
same,Toxicity,Mus musculus [20],Activity at 600 mg/kg
same,Toxicity,Mus musculus [21],Activity at 600 mg/kg
CC(NC(=O)c1ccc(N)cc1)c1ccccc1 (stereo not given),Activity,Mus musculus [22],activity at 100 mg/kg
same,Activity,Mus musculus [23],activity at 100 mg/kg
same,Activity,Mus musculus [24],activity at 100 mg/kg
same,Toxicity,Mus musculus [25],activity at 300 mg/kg
same,Toxicity,Mus musculus [26],activity at 300 mg/kg
same,TD50,Mus musculus [27],171 mg/kg
same,PI,[15],9.5
same,PI,[16],4.1
CCCN(CCC)C(=O)c1ccc(N)cc1,Activity,Mus musculus [28],Activity at 100 mg/kg
same,Activity,Mus musculus [29],Activity at 100 mg/kg
same,Activity,Mus musculus [19],Activity at 100 mg/kg
same,Activity,Mus musculus [10],Activity at 100 mg/kg
same,ED50,Mus musculus [30],inactive
same,Toxicity,Mus musculus [31],"Activity at 100 mg/kg,*-Loss of righting reflex at < 300 mg/kg"
same,Toxicity,Mus musculus [13],"Activity at 100 mg/kg,*-Loss of righting reflex at < 300 mg/kg"
same,TD50,Mus musculus [27],116 mg/kg
same,PI,[15],1.9
CC(Cc1ccccc1)NC(=O)c1ccc(N)cc1 (stereo not given),Activity,Mus musculus [32],activity at 600 mg/kg
same,Activity,Mus musculus [33],activity at 600 mg/kg
same,Activity,Mus musculus [34],activity at 600 mg/kg
same,Activity,Mus musculus [35],Not toxic
same,Toxicity,Mus musculus [36],Not toxic
same,Toxicity,Mus musculus [37],Not toxic
